Sampled rows, rich in hits. Any-hit rate of the full collection: about 2.3%.
TRPC4 block: inhibitors of mouse TRPC4 channel, primary screen, Fluo4 calcium, HEK293 TRPC4beta/mu-opioid cells; DAMGO-evoked Fluo4 calcium flux; stronger effect = lower value; B-score at 10 µM; 300,000 compounds, 0.39% hits;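 active = B-score over 3 SD under the library average, no early fluorescence shift, positive overall ratio signal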
Target sequence (Q9QUQ5 whole entry, looked up): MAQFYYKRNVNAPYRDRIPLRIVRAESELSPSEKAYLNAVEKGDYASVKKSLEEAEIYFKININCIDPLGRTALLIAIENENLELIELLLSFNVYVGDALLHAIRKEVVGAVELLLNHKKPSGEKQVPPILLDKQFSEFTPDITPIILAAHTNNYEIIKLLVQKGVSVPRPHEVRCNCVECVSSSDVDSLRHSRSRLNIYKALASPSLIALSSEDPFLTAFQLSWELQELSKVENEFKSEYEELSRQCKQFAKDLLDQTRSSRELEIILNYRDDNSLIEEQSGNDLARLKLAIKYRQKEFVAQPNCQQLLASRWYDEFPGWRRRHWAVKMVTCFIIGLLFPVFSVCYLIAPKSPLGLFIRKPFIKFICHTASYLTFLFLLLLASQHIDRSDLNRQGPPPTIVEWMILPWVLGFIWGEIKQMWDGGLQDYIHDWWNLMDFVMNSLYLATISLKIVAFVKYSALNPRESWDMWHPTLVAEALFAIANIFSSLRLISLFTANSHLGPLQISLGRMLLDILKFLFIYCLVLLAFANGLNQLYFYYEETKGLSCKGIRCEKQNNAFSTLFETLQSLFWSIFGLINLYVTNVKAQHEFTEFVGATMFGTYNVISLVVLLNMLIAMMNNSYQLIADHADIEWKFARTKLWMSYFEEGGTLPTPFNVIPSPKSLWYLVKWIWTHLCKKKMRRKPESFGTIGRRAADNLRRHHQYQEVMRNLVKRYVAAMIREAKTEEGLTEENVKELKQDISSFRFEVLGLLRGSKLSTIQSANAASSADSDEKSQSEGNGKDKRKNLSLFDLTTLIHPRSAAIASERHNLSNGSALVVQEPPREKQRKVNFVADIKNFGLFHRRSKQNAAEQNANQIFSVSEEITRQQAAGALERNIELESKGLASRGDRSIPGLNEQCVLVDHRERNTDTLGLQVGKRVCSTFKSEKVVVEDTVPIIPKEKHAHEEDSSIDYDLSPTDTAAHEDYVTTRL
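Material: HEK293 cells with stable TRPC4beta plus mu-opioid receptor expression / Probe or stimulus: DAMGO in two steps, submaximal then maximal / Compound: single concentration per test compound / Technique: kinetic Fluo4 fluorescence imaging of calcium influx / Read-out: per-well B score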
TRPC4 act: activators of mouse TRPC4 channel, primary screen, Fluo4 calcium, HEK293 TRPC4beta/mu-opioid cells; Short transient receptor potential channel 4 (Mus musculus), Q9QUQ5; Fluo4 calcium fluorescence; stronger effect = higher value; B-score at 10 µM; 310,000 compounds, 0.49% hits;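 active = B-score above 5 SD of library B-scores, and initial fluorescence ratio not above library mean plus 5 SD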;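 note: positive B-score marks a calcium rise read as TRPC4 activation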
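Assay system – TRPC4beta and mu-opioid receptor HEK293 stable cells · Measured by – Fluo4 fluorescence, kinetic · Schedule – dye loading 45 min room temperature, 110 s kinetic read · Read-out – B-scored integrated calcium fluorescence ratio · Controls – buffer and maximal DAMGO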
TRPC6 activator: mouse TRPC6 channel activators, primary screen, cell-based, HEK293, membrane potential dye. HEK293-TRPC6 membrane potential dye fluorescence; stronger effect = higher value. Short transient receptor potential channel 6 (Mus musculus), Q61143. 310,000 compounds, 0.13% hits. B-score at 10 µM;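 active = B-score of the integrated fluorescence ratio above library mean plus 3 SD, and starting fluorescence ratio within library mean plus 5 SD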;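 note: higher score means more depolarization so channel activation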
TRPC4 PAM: positive allosteric modulators of TRPC4, primary screen, cell-based, mouse TRPC4beta, HEK293 mu-opioid, Fluo-4 calcium. Short transient receptor potential channel 4 (Mus musculus), Q9QUQ5. DAMGO EC20, Fluo-4 Ca2+ flux; stronger effect = higher value. B-score at 10 µM. 310,000 compounds, 0.42% hits;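 active = B-score of calcium response area above 5 SD of library B-scores, with initial fluorescence ratio within 5 SD of library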;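 note: B-score of integrated fluorescence ratio over time as area under calcium response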
TRPC6 inhibitor: mouse TRPC6 channel inhibitors, primary screen, cell-based, HEK293, membrane potential dye; Short transient receptor potential channel 6 (Mus musculus), Q61143; ACh-evoked depolarization; stronger effect = lower value; B-score at 10 µM; 310,000 compounds, 1.1% hits; AID 2553, 2010;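 active = B-score under library mean minus 3 SD, initial fluorescence not abnormally high, positive integrated signal ratio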;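 note: B-score derived from integrated fluorescence ratio over the kinetic read; more negative B-score means stronger inhibition of depolarization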
* hit, by the source's call; i = inactive.

SMILES	TRPC4 block	TRPC4 act	TRPC6 activator	TRPC4 PAM	TRPC6 inhibitor
COc1ccccc1NC(=O)CC1COc2ccccc2O1 (stereo not given)	i	i	i	i	i
N=C1c2ccccc2CN1NC(=O)c1cccc(S(=O)(=O)N2CCCCC2)c1	i	49*	i	i	i
CCN1CCN(c2ccc(S(=O)(=O)N3CCCCC3)cc2NC(=O)CC(C)c2ccccc2)CC1 (stereo not given)	i	118*	i	i	i
O=C(OC1CCN(c2ncc(C(F)(F)F)cc2Cl)CC1)c1ccccc1	i	i	i	i	i
CCN(CC)CCNC(=O)C(Oc1ccccc1)Oc1ccccc1	i	i	i	i	i
C1CCN(c2nc(N3CCCC3)nc(N3CCNCC3)n2)C1	i	i	i	16*	i
Cc1cc(C)cc(NC(=S)N2CCN(c3ncc(C(F)(F)F)cc3Cl)CC2)c1	i	141*	i	i	i
COc1cccc(C(=O)NCCCNC(=O)c2cccc(OC)c2)c1	i	i	i	i	i
CCCCNC(=O)/C(C#N)=C/c1ccc(F)cc1F	i	i	i	27*	i
Cc1cc2oc(C(=O)N(Cc3ccccc3)C3CCS(=O)(=O)C3)cc(=O)c2cc1Cl (stereo not given)	i	i	i	23*	i
COc1ccccc1CCC(=O)Nc1cc(S(=O)(=O)N2CCCCC2)ccc1N1CCN(C)CC1	i	134*	i	i	i
O=C(NCCc1ccccn1)c1ccc(OC2CCN(CCc3ccccc3)CC2)cc1	i	66*	i	i	i
CN(Cc1ccccc1)S(=O)(=O)c1ccc2c(c1)CCC(=O)N2	i	i	i	i	i
CCCc1ncc(C(O)(c2ccccc2)c2ccc(C)cc2)n1C (stereo not given)	i	i	i	i	i
CCc1ccc(NC(=O)C2CCN(S(=O)(=O)c3ccc4c(c3)CC(C)N4C(C)=O)CC2)cc1 (stereo not given)	i	i	i	i	i
COc1cccc(-n2cc(CNC(=O)C3CCC(=O)N(C4CC4)C3)cn2)c1 (stereo not given)	i	i	i	i	i
CCC(C)NS(=O)(=O)c1ccc(NC(=O)C2CCN(C(=O)c3ccco3)CC2)cc1 (stereo not given)	i	i	i	i	i
CCOC(=O)N1CCC(N2Cc3cccc(C(=O)NCc4ccccc4OC)c3C2=O)CC1	i	i	i	i	-7.3*
COc1ccc2sc(N(CCCN(C)C)C(=O)c3ccc(S(=O)(=O)N4CCCc5ccccc54)cc3)nc2c1	i	i	i	18*	i
COc1cccc(NC(=S)N2CCCN(Cc3ccc(F)cc3)C2)c1	i	45*	i	i	i
O=C(NC1CC1)C1=C[C@H](C2CCCCC2)C[C@H](OCc2ccc(CO)cc2)O1	-6*	249*	i	i	i
COc1ccccc1NC(=O)Cc1ccc(-c2ccccc2)cc1	i	i	i	i	i
Cc1ccccc1N(C(=O)c1snc(C(N)=O)c1N)C(C)C(=O)NC1CCCCC1 (stereo not given)	-6*	i	i	i	i
O=C(Nc1ccccc1)N1CCN(c2nc3ccccc3s2)CC1	i	43*	i	i	i
C=CCOc1ccc(C2C(C(=O)c3ccco3)=C(O)C(=O)N2c2nnc(C)s2)cc1 (stereo not given)	i	i	i	i	i
SMILES	TRPC4 block	TRPC4 act	TRPC6 activator	TRPC4 PAM	TRPC6 inhibitor
Cc1n[nH]c(C)c1CCCCOc1ccccc1F	-6*	i	i	i	i
Oc1ccc(CN2CCCCC2)nc1-c1ccccc1	-6*	i	i	i	i
COc1ccc(-c2nc(CS(=O)CC(=O)NCCCN3CC(C)CC(C)C3)c(C)o2)cc1OC (stereo not given)	i	104*	i	i	i
O=C1/C(=C/c2cccc(O)c2)SC(=S)N1CC1CCCO1 (stereo not given)	i	i	i	i	i
CCC1=NN(C(=O)c2ccc(Cl)cc2)C(O)(c2ccc(C)cc2)C1 (stereo not given)	i	i	i	i	i
COc1ccc(CCN(C)C(=O)C2CCCN(C3CCN(Cc4ccccc4)CC3)C2)cc1OC (stereo not given)	i	131*	i	i	i
CCOc1ccccc1C(=O)NCCc1cnc[nH]1	i	i	i	17*	i
CN(C)CC1CCCCC1OC(=O)c1ccc(Br)cc1 (stereo not given)	-6*	i	i	i	i
CCn1cc(CNCc2cn(-c3ccccc3C)nc2-c2ccc(OC)c(F)c2)cn1	i	129*	i	i	i
CSCC(O)Cn1ncc2ccccc2c1=O (stereo not given)	i	i	i	i	i
CN(C)c1nc(Cl)nc(N(C#N)CCOc2ccccc2)n1	i	i	i	i	i
O=c1[nH]ncc(N2CCN(C(c3ccccc3)c3ccccc3)CC2)c1Cl	-9*	i	i	i	i
O=c1[nH][nH]c(-c2ccccc2)c1C=Nc1ccc(F)cc1F	i	i	i	79*	i
Cc1nc2ccc(NC(=O)CCC3CCCC3)cc2s1	i	i	i	i	i
COCCn1c(SCC(=O)N2CCOCC2)nc2ccccc2c1=O	i	i	i	i	i
O=C(COC(=O)C1(c2ccc(F)cc2)CCCC1)N1CCc2ccccc21	i	i	i	i	i
Cc1ccn2c(NC3CCCCC3)c(C)nc2c1	i	i	i	i	i
CCCCNS(=O)(=O)c1ccc(NC(=O)C(Sc2ccccc2)c2ccccc2)cc1 (stereo not given)	i	i	i	i	i
c1ccc(COc2cccc(CNCc3cccnc3)c2)cc1	-6*	i	i	i	i
CCN(CC(=O)NC(C)(C)C)Cc1cc(=O)n2c(-c3ccccc3)csc2n1	i	i	i	i	i
CC(C)c1ccccc1OCCCCCNCCO	i	i	i	13*	i

Bioassay records from PubChem BioAssay.
